An excerpt weighted towards active compounds, which were near 3.7% of everything screened.
OX1R antag-1: blocks the human orexin 1 receptor | O43613 | OX1R-expressing cells, FRET antagonist read-out | inhibition, % at 6.6 µM | hit rate 1.8% among 330,000 | AID 485270; in the data active = inhibition mostly above about 38%, no sharp cut-off; inactive = mostly below about 40%;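 note: 0% = agonist challenge alone and 100% = reference antagonist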
Target sequence (O43613 whole entry, looked up): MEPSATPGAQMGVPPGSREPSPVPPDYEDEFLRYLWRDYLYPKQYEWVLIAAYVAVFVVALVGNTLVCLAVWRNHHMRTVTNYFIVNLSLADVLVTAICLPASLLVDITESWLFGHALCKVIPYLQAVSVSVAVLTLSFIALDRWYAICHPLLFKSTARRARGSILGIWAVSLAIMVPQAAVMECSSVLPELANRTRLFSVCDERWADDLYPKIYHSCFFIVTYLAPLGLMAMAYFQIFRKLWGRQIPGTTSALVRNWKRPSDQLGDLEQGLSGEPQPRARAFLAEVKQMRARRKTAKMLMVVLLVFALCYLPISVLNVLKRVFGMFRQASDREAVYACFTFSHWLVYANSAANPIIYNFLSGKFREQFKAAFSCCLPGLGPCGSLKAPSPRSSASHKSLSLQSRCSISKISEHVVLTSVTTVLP
CHO parental Ca: signal in parental CHO cells, OX1R antagonist counter-screen; parental CHO-K1, ATP-induced calcium, Fluo-8 fluorescence; hit rate 0.63% among 330,000; AID 463079; inhibition, % at 5.6 µM;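 active = inhibition above that plate's mean sample inhibition plus 3 SD, cut at about 26% in these data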;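 note: 0% = ATP-challenged DMSO wells and 100% = DMSO wells without ATP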
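Material: Parental CHO cells | Reagent: ATP | Compound dosing: Single nominal dose of 5.6 µM per compound | Detection: Intracellular calcium via Fluo-8 no-wash fluorescent dye | Read-out: % inhibition of ATP-induced calcium mobilization | Benchmarks: Low control ATP plus DMSO, high control DMSO only | Replicates: Singlicate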
OX1R antag-2: blocks the human orexin 1 receptor; hit rate 0.43% among 330,000; inhibition, % at 5 µM; O43613; AID 434989; CHO/OX1R cells, Fluo-8 calcium fluorescence, orexin A;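 active = inhibition above its plate's threshold, mean inhibition of all tested compounds on the plate plus 3 SD, cut at about 37% in these data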;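 note: 0% = orexin A challenge wells and 100% = SB-334867-A antagonist wells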
GPR7 antagonist: blocks human GPR7 receptor signaling; P48145; hit rate 1.1% among 290,000; GPR7-expressing cells, fluorescence antagonist assay; AID 1861; inhibition, % at 4.4 µM; in the data active = inhibition above about 16%, passing the limit was not always enough;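 note: cells stimulated with the agonist NPW; 0% = agonist with vehicle and 100% = vehicle without agonist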
EP2 mod: modulates human prostaglandin E2 receptor EP2 signaling; AID 940; P43116; EP2-expressing cells, cAMP HTRF FRET, PGE2 co-stimulation; hit rate 0.83% among 260,000; induction, % at 25 µM;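 active = compounds whose cAMP rise, as percent of the full-agonist control response, exceeds 60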;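 note: rat C6 glioma line stably carrying human EP2 under a CMV promoter; the protocol text gives 20 µM as final concentration; 100% = response of wells given 1 µM PGE2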
Target sequence (P43116 whole entry, looked up): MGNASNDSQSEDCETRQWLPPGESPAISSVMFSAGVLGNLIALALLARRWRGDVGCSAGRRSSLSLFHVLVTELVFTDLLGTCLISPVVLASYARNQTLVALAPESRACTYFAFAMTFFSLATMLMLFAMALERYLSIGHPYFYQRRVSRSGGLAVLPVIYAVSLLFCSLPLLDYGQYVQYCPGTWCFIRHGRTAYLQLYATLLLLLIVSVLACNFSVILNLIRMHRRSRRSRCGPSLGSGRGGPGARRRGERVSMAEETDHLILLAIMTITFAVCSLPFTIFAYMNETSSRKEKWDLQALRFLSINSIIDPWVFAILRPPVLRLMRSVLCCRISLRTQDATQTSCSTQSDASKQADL
PGE2 EP2 inh: inhibitors of human EP2 prostaglandin E2 receptor. P43116. C6 glioma cells expressing human EP2, cAMP TR-FRET; cells stimulated with saturating PGE2. hit rate 0.52% among 260,000. inhibition, % at 25 µM;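 active = percent inhibition above 40 after rounding to a whole number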;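 note: rat C6 glioma host cells with rolipram phosphodiesterase inhibitor present; the protocol text gives 20 µM as final concentration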
EP2 confirm: human EP2 receptor cAMP induction, negative in counter-screens | calls only at 20 µM (by protocol) | hit rate 47% among 1,300 | C6 glioma EP2 cells, cAMP HTRF induction; plus low (about EC15) PGE2 agonist | shares compounds with EP2 mod;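 active = cAMP induction above 50% in the main assay while under 30% in all four parallel counter assays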;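 note: rat C6 glioma cells stably expressing human EP2 receptor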
Active calls of the source: *; i = inactive; x = not tested or not shown; + = active, no number; ! = not confirmed by another sample.

SMILES | OX1R antag-1 | CHO parental Ca | OX1R antag-2 | GPR7 antagonist | EP2 mod | PGE2 EP2 inh | EP2 confirm
Cc1cccc(-n2c(=S)[nH]c3c(oc4ccccc43)c2=O)c1 | 7.1 | -9.3 | 3.7 | -1.7 | 70.6* | 12.6 | i
N/N=C(\Cc1cscn1)c1ccc(O)cc1O | 11.3 | 2.0 | -14.5 | -17.8 | -1.5 | 11.1 | x
CC1(C)Cc2ccccc2-c2nc3n(c(=O)c21)CCS3 | 14.0 | -9.9 | -21.0 | -6.8 | 74.0* | 10.3 | +
O=C(Cc1ccc(Cl)cc1)Nc1ccc2c(c1)C(=O)NC2=O | 24.8 | 16.2 | 8.1 | 18.7 | -21.2 | 9.9 | x
N#Cc1cn(-c2ccccc2)nc1-c1cc2ccccc2oc1=O | 13.6 | 4.5 | -18.6 | 16.7 | 65.0* | 7.8 | i
O=C(NCc1ccccc1)/C(=C/c1cccc([N+](=O)[O-])c1)NC(=O)c1ccco1 | 11.1 | -8.6 | -11.9 | -4.8 | x | x | x
O=C(Nc1ncccn1)c1cccc(F)c1 | 13.9 | -5.5 | -6.1 | -11.2 | x | x | x
COc1nc(-c2ccccc2)nnc1-c1ccccc1 | x | x | x | -5.4 | 74.6* | 5.3 | i
CCOC(=O)c1cnc(SC)nc1Sc1ccccc1Cl | 14.3 | -20.0 | -38.8 | -2.7 | 73.3* | 6.8 | i
Cc1ccc(-c2nn(-c3ccccc3)cc2CN(Cc2ccccc2)C(=O)c2ccco2)o1 | 16.8 | -15.4 | -26.3 | 8.4 | 79.6* | 8.6 | +
COC(=O)NC1(C(F)(F)F)C(=O)NC(C)=C1C(=O)OC (stereo unspecified) | 14.7 | 8.9 | -2.5 | 8.6 | 70.7* | 10.5 | i
O=C(O)CC(CC(=O)Nc1ccc(-n2ccc(C(F)(F)F)n2)cc1)c1ccccc1 (stereo unspecified) | 11.6 | 0.0 | -17.4 | -1.9 | -5.5 | 7.3 | x
Cn1c(=O)[nH]c(=O)c2c1nc(CN1CCN(c3ccccc3F)CC1)n2CCCc1ccccc1 | 7.0 | -23.8 | -7.0 | -24.4 | 85.4* | 12.4 | i
S=c1[nH]nc(-c2ccco2)n1/N=C/c1ccc(Cl)cc1Cl | 22.4 | -1.2 | -3.1 | -5.4 | 78.4* | 3.7 | +
CCC(C)NC(=O)c1cc2cc3ccc(OC)cc3nc2o1 (stereo unspecified) | 9.6 | -5.4 | 8.7 | 13.3 | x | x | x
Cn1c(C(=O)N2CCCc3ccccc32)cc2sccc21 | 18.4 | -17.6 | -6.9 | -3.6 | 65.8* | 9.1 | +
COc1ccc(N2CCN(C3CC(=O)N(C)C3=O)CC2)cc1 (stereo unspecified) | 21.9 | -0.5 | 2.5 | -7.7 | -2.1 | 7.6 | x
Clc1ccc(Cn2c(/C=C/c3ccco3)nc3ccccc32)cc1 | 9.2 | -23.0 | -18.1 | -0.6 | 68.8* | 9.4 | +
O=c1oc2ccc(Br)cc2cc1-c1nc2ccccc2o1 | 14.5 | 14.6 | 2.3 | 6.0 | -3.5 | 25.0 | x
COc1ccc(-c2cc(C(=O)Nc3ccccc3SC)no2)cc1 | 18.3 | -8.2 | -12.1 | 0.2 | 0.1 | 7.2 | x
CCOC(=O)C1=C(N)N2C(=O)C(C)SC2=C(C(=O)OC)C1c1ccccc1OC (stereo unspecified) | -4.6 | -31.8 | -0.7 | -5.5 | 88.2* | 7.1 | +
Cn1c(=O)c(NCCc2ccccc2)c2c3c(cccc31)C(=O)c1ccccc1-2 | 75.8 | 100.5* | 108.4* | 64.0* | 77.2* | 1.8 | +
COc1ccc2oc(C(=O)OCC(=O)NCCc3ccc(S(N)(=O)=O)cc3)c(C)c2c1 | -3.4 | -8.6 | -26.8 | x | x | x | x
Cc1cc(NC(=O)Cn2cnc3c(nnn3-c3ccc(C)c(Cl)c3)c2=O)no1 | 12.3 | -1.9 | -11.3 | -9.2 | 11.8 | 9.1 | x
Cc1nc(SCC(N)=O)c(C#N)c(C)c1C | 19.0 | 0.4 | -6.0 | -10.2 | -6.8 | 1.0 | x
SMILES | OX1R antag-1 | CHO parental Ca | OX1R antag-2 | GPR7 antagonist | EP2 mod | PGE2 EP2 inh | EP2 confirm
CCC(CC)c1nn2c(N)c(/C=C3\C=Nc4ccccc43)c(=O)nc2s1 | 44.9 | -14.8 | -21.3 | -3.4 | -33.1 | 4.1 | x
COC(=O)CN1C(=S)N(Cc2ccccc2)C(=O)C1CC(=O)Nc1ccc(Br)cc1 (stereo unspecified) | 19.3 | -7.6 | 6.6 | 3.8 | 16.4 | 10.5 | x
COc1ccc(C2CC(c3ccccc3C)n3nc(N)nc3N2)cc1 (stereo unspecified) | 8.5 | -11.6 | -19.2 | 3.0 | 2.0 | 5.1 | x
NC(=O)NC(Cc1ccccc1)C(=O)O (stereo unspecified) | 10.2 | -4.2 | -20.4 | -3.5 | 22.0 | 1.1 | x
CSc1nc(Sc2ccccc2Cl)c2ccccc2n1 | 17.3 | -8.6 | -22.1 | 1.7 | 66.8* | 17.5 | i
CC1CCN(C(=O)[C@H]2C[C@@H](c3ccco3)NS(=O)(=O)N2C)CC1 | x | x | x | x | -33.8 | x | x
COc1ccc(-c2c3c([nH]c(=S)c2C#N)CCC3)cc1 | x | x | x | -8.5 | 76.8* | 18.0 | i
CSc1ccc(Cl)c(C(=O)Nc2ccc(C)cn2)c1 | 13.7 | -5.7 | -21.8 | 5.8 | -19.3 | 12.2 | x
Cc1ccc(S(=O)(=O)N2[C@@H](c3ccc(F)cc3)C(C(=O)O)=CC[C@H]2c2ccc(Cl)cc2)cc1 | 46.3 | -10.0 | -2.2 | x | x | x | x
CCOC(=O)c1sc(NC(=O)CN2C(=O)c3cccc4cccc(c34)C2=O)nc1C | 7.7 | -15.5 | -16.0 | -9.2 | 66.1* | -3.3 | i
O=C(c1ccccc1)C1CN(Cc2ccccc2)CCC1(O)c1ccccc1 (stereo unspecified) | 9.1 | -10.6 | -13.3 | -5.2 | 76.0* | 7.1 | i
CCOc1nc(-c2ccncc2)nc2ccccc12 | 11.5 | -8.7 | -25.4 | -18.3 | 55.2 | 9.8 | x
CC(=O)N/C(=C/c1ccc2c(c1)OCO2)C(=O)OCC(=O)c1ccc(Cl)cc1 | x | x | x | x | -32.0 | 7.7 | x
Cc1ccc(-n2c(=S)[nH]c3c(oc4ccccc43)c2=O)cc1 | 8.4 | -5.8 | -13.0 | -4.7 | 74.4* | 13.7 | i
Cc1ccc(Cl)cc1NC(=S)N(Cc1ccco1)C(C)c1cccs1 (stereo unspecified) | 4.3 | -11.9 | -13.6 | -15.9 | 63.2* | 4.9 | i
Cc1ccc([C@@H]2CC=C(C(=O)O)[C@H](c3ccc(Cl)cc3)N2S(=O)(=O)c2ccc(C)cc2)cc1 | 46.1 | -8.3 | -17.0 | x | x | x | x
O=C(COc1ccc(F)cc1Cl)NC1CCCCCC1 | 8.6 | -18.7 | -20.9 | x | x | x | x
COc1ccc(C)cc1N=Nc1ccc(O)c2ncccc12 | x | x | x | -13.0 | 36.5 | 9.7 | x
CCn1c2ccccc2c2cc(Nc3cc(C)nc4ncnn34)ccc21 | 2.3 | -9.6 | -2.3 | 0.2 | 82.7* | 8.0 | +
CCOc1cccc(CNc2ccc(O)cc2)c1OCc1ccc(Cl)cc1 | 8.5 | -5.6 | -13.5 | -3.8 | 77.4* | 11.6 | +
O=C(COC(=O)CNC(=O)c1ccc(Cl)c([N+](=O)[O-])c1)NNC(=O)c1ccccc1F | 17.7 | -8.4 | -22.0 | x | x | x | x
COc1cc([N+](=O)[O-])c(N2CCOCC2)c([N+](=O)[O-])c1OC | 21.9 | -21.2 | -13.3 | -1.5 | 17.8 | 2.1 | x
CCCCCOC(=O)c1[nH]c2c(c1C)C(=O)C(C(=O)OC)C(C)C2 (stereo unspecified) | 31.9 | -21.8 | -26.2 | 9.8 | 90.7* | 12.3 | +
COc1cccc(C(=O)Nc2cccc(OCC(=O)O)c2)c1 | 0.0 | -10.1 | -11.8 | -6.3 | 92.6* | 5.6 | +

Compound activity (PubChem BioAssay)
